High-throughput results (PubChem)
This is a sample that favours compounds with a hit; in the whole collection about 2.9% have one here.
Cneo AK release – Cryptococcus neoformans lysis via adenylate kinase release | C. neoformans lysis, adenylate kinase release luminescence, 4 h; normalised: neutral wells 0, clomiphene wells 100 | lysis activity, % at 15 µM | 0.2% of 360,000 active;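 active = mean lysis activity across replicates of at least 80%, whatever share of replicates individually reach that level; inactive = mean lysis activity below 80%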
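Test system: log-phase Cryptococcus neoformans yeast cells. Input: 5 × 10^6 yeast cells/mL. Medium: fresh YPD growth medium. Doses: single dose. Incubation: static 4 h at 37 °C with compound, 1 h detection. Measured by: luminescent adenylate kinase detection reagent. Read-out: signal increase indicating cell lysis. Benchmarks: Clomiphene.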
PglD DTNB – PglD (C. jejuni) enzyme inhibition | purified PglD enzyme, DTNB colorimetric CoA detection | inhibition, % at 12.5 µM | 0.098% of 360,000 active; in the data active = inhibition above about 16%, passing the limit was not always enough
rRNA inh HTS – selective bacterial rRNA inhibition in E. coli; E. coli WT GFP vs humanized-ribosome RFP mutants, fluorescence, 24 h; stronger effect = lower value; DMSO median 0, no signal -100; GFP signal change (wild-type ribosome), % (no concentration beside the values); 1.6% of 350,000 active;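 active = significant combined selectivity score with lowered wild-type GFP, culture density cut under 30%, mutant RFP and density less affected; inactive = any of these conditions unmet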
FGF22 binding-1 – FGF22 (human) thermal shift binding | activity (Tm shift, normalised), % at 9.99 µM | recombinant FGF22 thermal shift, SYPRO orange fluorescence; percent of sucrose octasulfate shift, DMSO zero | Q9HCT0 | 1.5% of 340,000 active;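 active = mean Tm shift, scaled 0 neutral to 100 positive control, at about 1.3% or above, every replicate too, limit read from the data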
Target sequence (Q9HCT0 whole entry, looked up): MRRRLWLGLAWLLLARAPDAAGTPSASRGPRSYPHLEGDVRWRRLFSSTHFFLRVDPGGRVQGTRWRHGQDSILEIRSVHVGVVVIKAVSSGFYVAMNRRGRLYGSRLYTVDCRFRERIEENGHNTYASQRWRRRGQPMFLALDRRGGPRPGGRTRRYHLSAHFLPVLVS
Vif imaging – blocks HIV Vif function. HEK293T cells, Vif self-association by quenched fluorescence, imaging, 24 h. 0.35% of 340,000 active. inhibition, % at 7.49 µM; in the data active = inhibition above about 50%, passing the limit was not always enough
PGC1a acetyl inh – lowers PGC1a acetylation signal in U2OS cells; AlphaScreen anti-acetyl-lysine; with virally co-expressed GCN5 acetyltransferase; inhibition, % at 15.6 µM; 0.17% of 350,000 active;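 active = every replicate shows inhibition of at least 40%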;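 note: 0% = neutral control wells and 100% = positive control wells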
FGF22 binding-2 – binders of human FGF22 by thermal shift. thermal shift activity, °C (ΔTm) at 38 µM. shares compounds with FGF22 binding-1. 2% of 1,000 active. recombinant FGF22 thermal shift, SYPRO orange fluorescence;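 active = fitted rise in melting shift crosses a set limit at or below the top valid dose tested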
FGF22 TSA DP – FGF22 (human) binding by thermal shift; AID 743017; 50 tested, under 10 active; Thermal shift assay, SYPRO orange, melting temperature shift; Tm shift (activity), % at 38 µM; shares compounds with FGF22 binding-1;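 active = compounds whose fitted dose curve of melting temperature shift rises past a set threshold within the tested doses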
SYPRO no-protein – shows thermal shift signal without protein, FGF22 counter-screen; compound-only SYPRO orange thermal shift counter-screen, no protein; AC50, µM (series often up to 38 µM); shares compounds with FGF22 binding-1; 2% of 1,000 active;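 active = rising signal whose fitted curve reaches the 0.54 level within the top valid dose, showing a melting point, actives reach about 13 µM in these data; inactive = the rest, including activity in the opposite direction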; note: value is where the raw curve crosses a fixed level and not half-maximal
Active calls of the source: *; i = inactive; . = no result given.

SMILES | Cneo AK release | PglD DTNB | rRNA inh HTS | FGF22 binding-1 | Vif imaging | PGC1a acetyl inh | FGF22 binding-2 | SYPRO no-protein | others
COc1ccccc1NS(=O)(=O)c1cccc(NC(=O)c2cc3ccccc3oc2=O)c1 | . | . | 7 | 1.8* | -4 | 11 | -0.009 | i
CC1(C)CC(=O)C=C(c2ccc(COC(=O)/C=C/c3ccccc3)cc2)C1=O | 4 | 4 | -5 | 0 | . | 7 | . | .
O=c1ccc2cc(S(=O)(=O)Nc3ccc(Br)cc3)ccc2o1 | -2 | -15 | -26 | 1.4* | -3 | -4 | -0.019 | i
CCCN1CCN(C(=O)c2ccc3nc(CC)c(CC)nc3c2)CC1 | 1 | 0 | 7 | 0 | -10 | 2 | . | .
O=S(=O)(N[C@H]1CC[C@H](CCn2cc(C3(O)CCCC3)nn2)O[C@@H]1CO)c1ccc(Cl)cc1 | -2 | 0 | 0 | 0 | . | -14 | . | .
O=C(C[C@@H]1C[C@@H]2c3cc(NC(=O)NC4CCCC4)ccc3O[C@@H]2[C@H](CO)O1)NCc1cccnc1 | . | . | 0 | 0 | . | -7 | . | .
CC1(c2ccc3ccccc3c2)NC(=O)N(CC(=O)Nc2ncccc2O)C1=O (stereo not given) | -1 | 1 | -3 | 1.7* | 20 | . | 0.14 | i
O=C(C[C@@H]1CC[C@H]2[C@@H](COC[C@@H](O)CN2C(=O)Nc2ccc(Cl)cc2)O1)N1CCCCC1 | -12 | 7 | -25 | -1 | . | 11 | . | .
CC(C)C#Cc1cnc2c(c1)C(=O)N([C@H](C)CO)C[C@@H](C)[C@H](CN(C)C(=O)Cc1ccccn1)O2 | -1 | -2 | -1 | 0 | . | 15 | . | .
Cc1cccc(NC(=O)c2ccc(-c3ccccc3[N+](=O)[O-])o2)c1 | 0 | -8 | -32* | 1.6* | -5 | -4 | 0.2 | i
O=C(C[C@H]1CC[C@H]2[C@@H](COC[C@@H](O)CN2S(=O)(=O)c2ccccc2)O1)N[C@H]1CCN(Cc2ccccc2)C1 | -1 | 3 | 1 | . | . | -1 | . | .
C/C=C/c1cnc2c(c1)C(=O)N([C@@H](C)CO)C[C@@H](C)[C@H](CN(C)S(=O)(=O)c1ccc(F)cc1)O2 | -3 | 1 | -7 | 0 | . | 6 | . | .
CCOc1cccc(C(=O)Nc2ccc3[nH]ncc3c2)c1 | -8 | -4 | 3 | 1.6* | -5 | 9 | -0.074 | i | FGF22 TSA DP=0
C[C@H]1COCn2nncc2CC[C@H](Cc2ccccc2)C(=O)N1 | . | . | 4 | . | . | . | . | .
O=C(OCC(=O)c1ccc(Cl)s1)c1ccc2ccccc2n1 | -3 | -4 | 0 | 1.7* | -2 | 4 | 0.031 | i
CN1CCN(C(=O)C[C@@H]2CC[C@@H]3[C@H](COC[C@@H](O)CN3C(=O)Nc3cc(Cl)cc(Cl)c3)O2)CC1 | -4 | 7 | -31 | 0 | . | -5 | . | .
CCC(=O)N1CC2(C1)[C@H](c1ccccc1)[C@H](CO)N2S(=O)(=O)Cc1ccccc1 | . | . | 0 | 16* | . | 2 | -0.015 | i
O=C(C(=O)N1CCC(CNS(=O)(=O)Cc2ccccc2)CC1)c1cccs1 | . | . | 7 | 27* | . | . | 0.071 | i
O=C(Nc1ccc(S(=O)(=O)Nc2ccccn2)cc1)c1cccc([N+](=O)[O-])c1 | -1 | -3 | 5 | 36* | . | -4 | 0.11 | i
COc1cc(C)ccc1NC(=O)Cc1csc(NC(=O)Nc2ccccc2OC)n1 | 1 | 8 | -24 | 1.6* | -6 | -8 | 0.096 | i
O=C(/C=C\c1ccco1)Oc1cccc2cccnc12 | . | . | 0 | 0 | -3 | . | . | .
